Reference: ChEMBL document CHEMBL3526056, “Characterization of in vitro glucuronidation clearance of a range of drugs in human kidney microsomes: comparison with liver and intestinal glucuronidation and impact of albumin” (Drug Metab Dispos, 2012)

Assays:
[1] = Ratio of unbound intrinsic glucuronidation clearance in human kidney microsomes in presence of 2% bovine serum albumin to unbound intrinsic glucuronidation clearance in human kidney microsomes in absence of bovine serum albumin; type: ADME, microsome
In short: (§1)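 Ratios of mean scaled unbound CLint,UGT (per g tissue) between tissues, or between with and without BSA. Microsomal depletion assays at 1 μM, or 5 μM for propofol, in pH 7.1 phosphate at 37°C, read by LC-MS/MS. Kidney and liver n = 3, intestine n = 1, each in duplicate.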

[2] = Fraction unbound in human kidney microsomes at 5 uM after 30 to 60 mins by LC-MS/MS analysis in presence of 2% bovine serum albumin
[3] = Clearance in iv dosed human; type: ADME, organism-based; details: in vivo
[4] = Ratio of drug level blood to plasma in human; type: ADME; details: blood and plasma
Liver microsome [5] = assay: Fraction metabolized glucuronidation in human liver microsomes in presence of UDP-glucuronosyltransferase and bovine serum albumin; type: ADME
[6] = Fraction unbound in human kidney microsomes at 5 uM after 30 to 60 mins by LC-MS/MS analysis
[7] = Glucuronidation clearance in human liver microsomes; type: ADME
[8] = Glucuronidation clearance in human liver microsomes in presence of bovine serum albumin; type: ADME
Liver microsome [9] = assay: Ratio of unbound intrinsic glucuronidation clearance in human liver microsomes in presence of 2% bovine serum albumin to unbound intrinsic glucuronidation clearance in human liver microsomes in absence of bovine serum albumin; type: ADME; in short: as §1
Liver microsome [10] = assay: Fraction metabolized glucuronidation in human liver microsomes in presence of UDP-glucuronosyltransferase; type: ADME
[11] = Fraction unbound in human plasma
[12] = Fraction unbound in human liver microsomes at 5 uM after 30 to 60 mins by LC-MS/MS analysis
[13] = Ratio of unbound intrinsic glucuronidation clearance in human intestinal microsomes in presence of 2% bovine serum albumin to unbound intrinsic glucuronidation clearance in human intestinal microsomes in absence of bovine serum albumin; type: ADME, Intestine, Microsome; in short: as §1
[14] = Fraction unbound in human intestinal microsomes at 5 uM after 30 to 60 mins by LC-MS/MS analysis

For `CC(C)c1cccc(C(C)C)c1O` [PROPOFOL], the Ratio [1] was 1.6, the fraction unbound at 5 µM [2] was 0.25 and the clearance [3] was 27.7 mL/min/kg. The blood plasma ratio [4] was 0.88, the Drug metabolism (Liver microsome [5]) was 0.53 and the fraction unbound at 5 µM [6] was 0.69. It also gave a CLhep predicted [7] of 3.88 mL/min/kg, a CLhep predicted [8] of 14.7 mL/min/kg and a Ratio (Liver microsome [9]) of 1.6. For the same compound, the Drug metabolism (Liver microsome [10]) was 0.14, the fraction unbound [11] was 0.015 and the fraction unbound at 5 µM [12] was 0.69. The Ratio [13] was 1.6 and the fraction unbound at 5 µM [14] was 0.69.
